Assay results from different studies.
Lines come from different studies, so protocols differ.
Read-out: cell growth or viability

C[C@@H]1CC[C@@H]([C@](C)(O)Cn2cnc3ccccc32)[C@H](OCc2ccccc2)C1  inhibition (MCF7; MTT; 10 µM; 72 h): 51%
CCOC(=O)c1nn(-c2cccc(Cl)c2)/c(=N/N=C(\C)c2ccc(NC(=O)c3ccccc3)cc2)s1  viability (MCF7; MTT; 0.625 µM): 2.63%
C[C@@H]1CC[C@@H]([C@](C)(O)CNCc2ccccc2F)[C@H](OCc2ccccc2)C1  inhibition (MCF7; MTT; 10 µM; 72 h): 39%
CC(=O)c1nn(-c2ccc(C)cc2)/c(=N/N=C(\C)c2ccc(NC(=O)c3ccccc3)cc2)s1  viability (MCF7; MTT; 0.312 µM): 4.36%
CC(=NNC(=O)c1ccccc1Cl)c1ccc(Nc2nnc(-c3ccc(Cl)cc3)c3ccccc23)cc1  viability (MCF7; MTT; 0.312 µM; 24 h): 99.9%
Cc1c(C(=O)O)ccc2c3n(nc12)[C@@H]1[C@H](C3)N(CC2CC2)[C@@]2(C(=O)Nc3cc(Cl)ccc32)[C@H]1c1cccc(Cl)c1F  GI50 (SJSA-1; resazurin): 7 nM
COc1cccc(CNC[C@@](C)(O)[C@@H]2CC[C@@H](C)C[C@H]2OCc2ccccc2)c1  inhibition (MCF7; MTT; 30 µM; 72 h): 95.9%
CC(=O)Nc1ccc(/C(C)=N/N=c2\sc(C(C)=O)nn2-c2ccc(C)cc2)cc1  viability (MCF7; MTT; 0.312 µM): 99.7%
O=C(Nc1ccc(Oc2nnc(-c3ccc(Cl)cc3)c3ccccc23)cc1)c1ccccc1  viability (MCF7; MTT; 0.625 µM; 24 h): 3.76%
C=CC(=O)NC1CCN(c2ncc3ncnc(Nc4ccc(Oc5ccc6c(c5)ncn6C)c(C)c4)c3n2)CC1  EC50 (C-33-A): 116 nM
O=C(Nc1ccccc1)Nc1ccc(Oc2nnc(-c3ccc(Cl)cc3)c3ccccc23)cc1  viability (MCF7; MTT; 1.25 µM; 24 h): 3.85%
CC(=O)c1nn(-c2ccccc2Cl)/c(=N/N=C(\C)c2ccc(NC(=O)c3ccccc3)cc2)s1  viability (MCF7; MTT; 0.312 µM): 7.5%
COc1ccc(CNC[C@](O)(COCc2ccc(OC)cc2)[C@@H]2CC[C@@H](C)C[C@H]2OCc2ccc(OC)cc2)cc1  inhibition (MCF7; MTT; 10 µM; 72 h): 101%
O=C(Nc1ccc(Oc2nnc(-c3ccc(Cl)cc3)c3ccccc23)cc1)c1cccc([N+](=O)[O-])c1  cell death (MCF7; MTT; 78 nM): 4.29%
C[C@@H]1CC[C@@H]([C@@](O)(CNCc2ccccc2)COCc2ccccc2)[C@H](OCc2ccccc2)C1  inhibition (MCF7; MTT; 30 µM; 72 h): 96.4%
CC(=NNC(=O)c1ccccc1)c1ccc(Nc2nnc(-c3ccc(Cl)cc3)c3ccccc23)cc1  cell death (MCF7; MTT; 10 µM): 94.1%
COc1ccccc1CNC[C@@](C)(O)[C@@H]1CC[C@@H](C)C[C@H]1OCc1ccccc1  inhibition (MCF7; MTT; 10 µM; 72 h): 46.9%
CC(=NNC(=O)c1ccccc1Br)c1ccc(Nc2nnc(-c3ccc(Cl)cc3)c3ccccc23)cc1  cell death (MCF7; MTT; 5 µM): 93.8%
CCOC(=O)c1nn(-c2cccc(Cl)c2)/c(=N/N=C(\C)c2ccc(NC(=O)c3ccc(Cl)cc3)cc2)s1  viability (MCF7; MTT; 2.5 µM): 3.54%
COc1ccc(CNC[C@@](C)(O)[C@@H]2CC[C@@H](C)C[C@H]2OCc2ccccc2)cc1  inhibition (MCF7; MTT; 30 µM; 72 h): 97%
CC(=NNC(N)=S)c1ccc(Nc2nnc(-c3ccc(Cl)cc3)c3ccccc23)cc1  cell death (MCF7; MTT; 78 nM): 9.65%
